Assay results pooled from the literature.
Protocols differ between the studies behind these lines.
Target: Mitogen-activated protein kinase 3 (MAPK3, Homo sapiens, UniProt P27361)

Structure (SMILES) | assay | system | conditions | quantity | value
COc1cc2ncnc(Nc3ccc(Oc4ccccc4)cc3C)c2cc1OC | enzyme activity, inhibitor |  | 1 µM | inhibition | 5%
CCN1CCN(Cc2ccc(NC(=O)c3ccc(C)c(/C=C/c4cnc5[nH]ccc5c4OC)c3)cc2C(F)(F)F)CC1 | target engagement in cells, inhibitor, chemoproteomics | A-375 | 5 µM | inhibition | -26.3%
FC(F)(F)Oc1cccc(-c2cnc3ccc(-c4ccncc4)nn23)c1 | enzyme activity, inhibitor, radiometric |  | 1 µM | activity vs control | 105%
O=C(Nc1cnn(-c2csc(C(=O)NC3COC3)c2)c1)Nc1ccccc1Cl | enzyme activity, inhibitor |  | 5 µM | remaining activity | 92.8%
CCN1CCN(Cc2ccc(NC(=O)c3ccc(C)c(Oc4ccnc5[nH]ccc45)c3)cc2C(F)(F)F)CC1 | target engagement in cells, inhibitor, chemoproteomics | A-375 | 5 µM | inhibition | -51.2%
CC/C(=N\NC(=O)NCc1cccc(O)c1)c1ccc(O)c(C)c1O | enzyme activity, inhibitor |  | 0.1 µM | inhibition | -2.7%
CC(C)(C)C(=O)c1sc(NC2CCCCC2)nc1N | enzyme activity, inhibitor |  | 10 µM | remaining activity | 73%
CN(c1ccnc(CNc2nc(Nc3ccc4c(c3)CC(=O)N4)ncc2C(F)(F)F)n1)S(C)(=O)=O | cell-free assay, competition with immobilised ligand |  | 1 µM | remaining binding | 96%
CNC(=O)c1cc(Oc2ccc(NC(=O)Nc3ccc(Cl)c(C(F)(F)F)c3)cc2)ccn1 | cell-free assay |  | 0.5 µM | remaining signal | 105%
FC(F)c1nc2ccccc2n1-c1nc(N2CCOCC2)nc(N2CCOCC2)n1 | enzyme activity, inhibitor |  | 10 µM | remaining activity | 106%
N#CC(c1ccnc(NCCc2cccnc2)n1)c1nc2ccccc2s1 (stereo not shown) | enzyme activity, inhibitor |  | 0.5 µM | remaining activity | 99.4%
Cc1nc(Cc2cccc(C(F)(F)F)c2)sc1-c1ccc(C(N)=O)nc1 | cell-free assay, competition with immobilised ligand |  | 1 µM | remaining binding | 96%
Cn1c2c(c3ccc(Cl)c(Cl)c31)C(C#N)C1(CCCC1)NC2=O (stereo not shown) | thermal stability, DSF |  | 10 µM | ΔTm | -0.2 °C
C[C@H](c1ccc(F)cc1)N(Cc1cccc(C(=O)O)c1)C(=O)c1cnc2ccccc2c1 | cell-free assay, competition with immobilised ligand |  | 1 µM | remaining binding | 100%
O=C1C(Cl)=C(N2C(=O)CCC2=O)C(=O)c2ccccc21 | enzyme activity, inhibitor |  | 0.5 µM | remaining activity | 99.3%
CC1(C)NC(=O)c2[nH]c3c(Cl)c(Cl)ccc3c2C1C#N (stereo not shown) | thermal stability, DSF |  | 10 µM | ΔTm | 0.2 °C
COc1cc(Nc2cnc(C#N)c(O[C@H](C)CN(C)C)n2)ncc1-c1cnn(C)c1 | enzyme activity, inhibitor, radiometric |  | 1 µM | remaining activity | 96%

Structure (SMILES) | assay | system | conditions | quantity | value
CCC1(CC)NC(=O)c2c(c3ccc(Cl)c(Cl)c3n2C)C1C#N (stereo not shown) | thermal stability, DSF |  | 10 µM | ΔTm | 0 °C
CC(C)(C)c1nc2c(s1)c1nc(N)ncc1c1ccc(NS(=O)(=O)c3c(F)cccc3F)c(F)c12 | enzyme activity, inhibitor, radiometric |  | 1 µM | remaining activity | 84%
CN1CCC2(CC1)NC(=O)c1c(c3ccc(Cl)c(Cl)c3n1C)C2C#N (racemic) | thermal stability, DSF |  | 10 µM | ΔTm | 0.3 °C
Cc1cc(NC(=O)c2cccc(S(F)(F)(F)(F)F)c2)cc(-n2ccn3nc(-c4cccnc4)cc23)c1 | cell-free assay, competition with immobilised ligand |  | 1 µM | remaining binding | 86.8%
Nc1nc(Nc2ccccc2)sc1C(=O)c1c(F)cccc1F | enzyme activity, inhibitor |  | 10 µM | remaining activity | 72%
Cc1cc(-n2nc(Cc3cc(F)cc(C(F)(F)F)c3)nc2C)ccc1C(N)=O | cell-free assay, competition with immobilised ligand |  | 1 µM | remaining binding | 100%
Cn1c2c(Cl)c(Cl)ccc2c2cn[nH]c(=O)c21 | thermal stability, DSF |  | 10 µM | ΔTm | 0.1 °C
Cc1ccc(NC(=O)c2ccc(CN3CCN(C)CC3)cc2)cc1Nc1nc(-c2cccnc2)cs1 | cell-free assay |  | 0.5 µM | remaining signal | 103%
Cn1c2c(Cl)c(Cl)ccc2c2cc(N)[nH]c(=O)c21 | thermal stability, DSF |  | 10 µM | ΔTm | -0.4 °C
COc1cc(Nc2c(C#N)cnc3cc(OCCCN4CCN(C)CC4)c(OC)cc23)c(Cl)cc1Cl | cell-free assay |  | 0.5 µM | remaining signal | 98.9%
Cc1c[nH]c2nccc(Oc3c(F)cc(Nc4cc(Cl)nc(N)n4)cc3F)c12 | cell-free assay, competition with immobilised ligand |  | 0.1 µM | remaining binding | 90%
Oc1cccc(-c2nc(N3CCOCC3)c3oc4ncccc4c3n2)c1 | enzyme activity, inhibitor |  | 10 µM | remaining activity | 112%
Nc1ncnc2occ(-c3ccc(NC(=O)Nc4cc(C(F)(F)F)ccc4F)cc3)c12 | cell-free assay, inhibitor |  | 20 µM | remaining signal | 100%
CCC(=O)N[C@@H]1CC[C@H](C(=O)N(C)c2ccc(-c3nc4ccccc4o3)cc2)C1 | cell-free assay, competition with immobilised ligand |  | 1 µM | remaining binding | 100%
Cn1c2c(c3ccc(Cl)c(Cl)c31)C(C#N)C1(CCNCC1)NC2=O (racemic) | thermal stability, DSF |  | 10 µM | ΔTm | 0.5 °C
Cn1nc(C(=O)NCc2ccc(C(=O)O)cc2)cc1-c1ccc2[nH]ccc2c1 | cell-free assay, competition with immobilised ligand |  | 0.1 µM | remaining binding | 94%
Cc1sc(C(=O)NC2COC2)cc1-n1cc(NC(=O)Nc2c(F)cccc2Cl)cn1 | enzyme activity, inhibitor |  | 10 µM | remaining activity | 107%
